PglD DTNB – C. jejuni PglD acetyltransferase inhibitors, primary screen, biochemical, DTNB colorimetric, single point | UDP-N-acetylbacillosamine N-acetyltransferase PglD (Campylobacter jejuni) | purified PglD enzyme, DTNB colorimetric CoA detection | inhibition, % at 12.5 µM | 0.098% of 360,000 active | AID 602405, 2012; in the data active means inhibition above about 16%, passing the limit was not always enough; inconclusive means no clear call, values can overlap the other calls
Xi reactivation – activators of inactive X chromosome reactivation, primary screen, imaging, XiGFP fibroblasts, GFP high-content imaging, set 2; activation, % at 7.58 µM; 0.055% of 360,000 active; XiGFP mouse fibroblasts, % GFP-positive cells imaging, 3 d; cells co-treated with 5-aza-dC sensitizer; scaled so ellipticine positive control = 100%;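 active means mean normalized replicate activation at least 10% and every replicate at or above 10%; inconclusive means only one of the two criteria met; inactive means mean below 10% and not all replicates reach 10%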;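 further: 0% = median of on-plate neutral control wells and 100% = ellipticine 6 µM median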
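System: SV40-immortalized XiGFP fibroblast cells, line 68-5-11 / Incubation: 3-day compound exposure, then 15 min fixation at room temperature / Compound: single concentration per compound, delivered by pin transfer / Buffer or medium: DMEM plus 5-aza-dC sensitizer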
E-sel inducer – E-selectin induction in HUVECs, primary screen, imaging, HUVEC, immunofluorescence imaging, single point | normalized: neutral wells 0, TNF-alpha wells 100 | AID 686992, 2013 | P16581 | activation, % at 7.58 µM | 0.37% of 260,000 active;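 active means mean E-selectin-positive cell signal at least 10% of the positive control, reached in at least 60% of replicates, without over 20% cell loss; inconclusive means no rule given, readout overlaps actives, possibly toxicity-flagged; inactive means the rest, including those meeting only one limit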
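Read-out basis: % PE-positive cells; Test system: HUVEC primary endothelial cells; Technique: immunofluorescence imaging; Dosing: single-point compound dose.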
FGF22 binding – binders of human FGF22 protein, primary screen, FGF22 synaptogenesis inhibitor project, biophysical, thermal shift, single point; recombinant FGF22 thermal shift, SYPRO orange fluorescence; percent of sucrose octasulfate shift, DMSO zero; activity (Tm shift, normalised), % at 9.99 µM; 1.5% of 340,000 active; AID 651658, 2012;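 active means mean Tm shift, scaled 0 neutral to 100 positive control, at about 1.3% or above, every replicate too, limit read from the data; inconclusive means no clear call, values can overlap the other calls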
Target sequence (Q9HCT0 whole entry, looked up): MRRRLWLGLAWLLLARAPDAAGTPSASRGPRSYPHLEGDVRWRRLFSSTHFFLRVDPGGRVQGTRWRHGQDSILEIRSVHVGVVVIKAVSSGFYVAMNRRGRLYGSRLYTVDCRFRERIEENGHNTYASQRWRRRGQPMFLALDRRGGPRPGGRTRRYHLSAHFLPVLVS
DENV2 CPE – inhibitors of DENV2 cytopathic effect, primary screen, cell-based, plate reader, single concentration; DENV2-infected cells, cytopathic effect rescue; CPE inhibition, % at 9.99 µM; 1.7% of 350,000 active; AID 651640, 2012; in the data active means CPE inhibition above about 20%, passing the limit was not always enough; inconclusive means no clear call, values can overlap the other calls; tested in BHK-21 cells;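 further: 0% = median of neutral control wells and 100% = median of positive control wells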
C2C12 statin – suppressors of statin myotoxicity in C2C12 myotubes, primary screen, cell-based, single point, plate reader; C2C12 myotubes + simvastatin, ATP luminescence, 48 h; scaled: DMSO 0, geranylgeraniol control 100; rescue of ATP level, % at 7.49 µM; 0.78% of 330,000 active;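 active means mean ATP rescue above about 67%, or every replicate alone reaching that limit, limit read from the data, passing the limit was not always enough; inconclusive means no clear call, values can overlap the other calls; inactive means mean under the limit and some replicate under it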;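 further: myotubes were challenged with 10 µM simvastatin during compound exposure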
Active calls of the source: *; ? = inconclusive; nt = not tested or not shown. In the library only some 3.3% were active in any assay of this set; here they are far more common.

SMILES	PglD DTNB	Xi reactivation	E-sel inducer	FGF22 binding	DENV2 CPE	C2C12 statin
O=S(=O)(NC(=S)NC1CCCCC1)c1ccccc1	nt	0	0	1	4	-2
COc1ccc(NC(=O)Nc2cccc3c2O[C@@H](CN(C)C(=O)Nc2ccccc2)[C@H](C)CN([C@@H](C)CO)C3=O)cc1	-1	0	0	0	-10	9
Cc1cccc(C)c1NC(=O)COC(=O)Cc1ccsc1	nt	0	nt	43*	14	nt
CCOc1ccc(CSC(CC(=O)O)C(=O)O)cc1 (stereo not given)	1	nt	nt	nt	nt	103*
CO[C@@H]1CN(C)C(=O)c2ccc(NC(=O)Nc3cc(F)ccc3F)cc2OC[C@@H](C)N(C(=O)c2ccccn2)C[C@H]1C	-6	0	0	0	87*	8
COc1ccc(NC(=O)Nc2cccc3c2O[C@H](CN(C)Cc2ccc(C(F)(F)F)cc2)[C@@H](C)CN([C@H](C)CO)C3=O)cc1	-3	-1	0	-1	22*	45
CC(C)C[C@@H](CO)N(Cc1ccccc1)S(=O)(=O)N(Cc1ccccc1)[C@H](CO)CC(C)C	-3	nt	nt	nt	nt	126*
Cc1cccc(NC(=O)/C(C#N)=C\c2ccc(C(=O)O)cc2)c1	nt	0	nt	0	nt	nt
O=C(NCC[C@H]1CC[C@H](NS(=O)(=O)c2cccc(F)c2)[C@H](CO)O1)c1cnccn1	0	0	0	0	-4	-1
COc1ccc(S(=O)(=O)Nc2ccc3c(c2)OCCO3)cc1Cl	nt	nt	nt	nt	nt	114*
COc1ccc(NC(=O)Nc2cccc3c2O[C@H](CN(C)C(=O)NC2CCCCC2)[C@H](C)CN([C@@H](C)CO)C3=O)cc1	0	-1	1	0	88*	-34
CCCC#Cc1ccc([C@@H]2[C@@H](CO)N3CCCCN(Cc4ccncc4)C[C@H]23)cc1	4	0	0	0	47*	19
CCC(=O)N1CC[C@H]2[C@H](CO)Nc3ccc(C#Cc4cccnc4)cc3[C@H]21	3	0	0	0	?	-7
CCCC#Cc1cnc2c(c1)C(=O)N([C@H](C)CO)C[C@H](C)[C@@H](CN(C)C(=O)c1ccccc1)O2	4	-1	0	0	9	14
CO[C@@H]1CN(C)C(=O)c2ccc(NS(=O)(=O)c3cccc(F)c3)cc2OC[C@@H](C)NC[C@@H]1C	nt	0	2	0	71*	nt
COCCNc1nc(Nc2ccccc2Cl)c2sccc2n1	4	0	0	0	38*	-5
Cc1ccccc1S(=O)(=O)N1CC[C@@H]2[C@H](CO)Nc3ccc(C#Cc4ccccc4)cc3[C@@H]21	5	0	-1	0	?	-11
CCCNC(=O)N(C)C[C@H]1Oc2cc(-c3cncnc3)ccc2S(=O)(=O)N([C@@H](C)CO)C[C@H]1C	0	-1	1	0	0	10
COc1ccc(N2CCN(C(c3cc(OC)ccc3OC)c3nnnn3CC3CCCO3)CC2)cc1 (stereo not given)	-3	nt	nt	nt	nt	79*
Cc1ccc(S(=O)(=O)N[C@@H]2C=C[C@@H](CC(=O)NCCc3ccncc3)O[C@H]2CO)cc1	-1	-1	0	0	0	0
CCOC(=O)c1ccc(N2C(=O)CC(N3CCN(C/C=C/c4ccccc4)CC3)C2=O)cc1 (stereo not given)	4	nt	nt	nt	nt	127*
O=C(C[C@H]1CC[C@H]2[C@@H](COC[C@@H](O)CN2S(=O)(=O)c2ccccc2Cl)O1)NCc1ccccc1Cl	-1	0	0	0	73*	4
COc1ccc(-c2cn(-c3ccccc3)nc2CO)cc1	3	0	0	0	2	-16
C[C@@H]1CN([C@@H](C)CO)C(=O)c2cccc(NC(=O)C3CC3)c2O[C@@H]1CN(C)S(=O)(=O)c1cn(C)cn1	1	0	0	0	29*	-15
